Test results from the array DNA melting data of Ke et al. (doi:10.1101/2024.01.08.574731).

How the values were obtained:
[1] = melting temperature; fluorescence melt of hairpins on a sequencing array, two-state fit, raised by 9.35 °C to match UV melts; details: sodium 0.088 M
Procedure, shortened: (§1)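 Melting temperature and folding enthalpy were obtained by bootstrapped two-state fitting. Fits used Cy3 fluorescence of library hairpins with annealed Cy3 and quencher oligos on a sequenced MiSeq flow cell, imaged in 50 mM Na-HEPES pH 8.0, 25 mM NaCl in 2.5 °C steps up to 60 °C and normalised to pre-quench Cy3 and control constructs. Four replicates were combined by inverse-variance weighting, and fitted temperatures were raised by 9.35 °C to match UV melts.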

[2] = folding enthalpy; higher = less favourable; fluorescence melt of hairpins on a sequencing array, two-state fit; details: sodium 0.088 M
Procedure, shortened: as §1

Sequence | Tm [1] [°C] | folding enthalpy [2] [kcal/mol]
GATCCAGCGCTGGATC ((((((....)))))) | 60.1 | -54.5
GATCCAGCTATGGATC ((((((....)))))) | 58.8 | -33.5
GATCCAGGAAACCGGATC (((((.(....).))))) | 45.7 | -33.3
GATCCAGGCCTGGATC ((((((....)))))) | 60 | -54.9
GATCCAGGCTTGGATC ((((((....)))))) | 54.8 | -43.8
GATCCAGGGCTGGATC ((((((....)))))) | 52.4 | -38.3
GATCCATAACTGGATC ((((((....)))))) | 48.1 | -33.9
GATCCATAATTGGATC ((((((....)))))) | 50.7 | -39.7
GATCCATAGGTGGATC ((((((....)))))) | 52 | -36
GATCCATATGTGGATC ((((((....)))))) | 54.9 | -38.1
GATCCATCATTGGATC ((((((....)))))) | 51.4 | -35.8
GATCCATCCATGGATC ((((((....)))))) | 55.8 | -43.4
GATCCATCCGTGGATC ((((((....)))))) | 52.9 | -46.6
GATCCATCTGTGGATC ((((((....)))))) | 54.3 | -36.4
GATCCATGATTGGATC ((((((....)))))) | 51.9 | -38.4
GATCCATGCGTGGATC ((((((....)))))) | 56.8 | -35.8
GATCCATGTATGGATC ((((((....)))))) | 58 | -42.6
GATCCATTCTTGGATC ((((((....)))))) | 54 | -42.1
GATCCATTTATGGATC ((((((....)))))) | 60.8 | -44.2
GATCCCAAAAGGGATC ((((((....)))))) | 59.3 | -27.9
GATCCCAACGGGGATC ((((((....)))))) | 59.4 | -30.9
GATCCCAAGGGGATC ((((((...)))))) | 66.6 | -35.8
GATCCCACAGGGATC ((((((...)))))) | 67.1 | -33.1
GATCCCACAGGGGATC ((((((....)))))) | 61.8 | -33.4

Sequence | Tm [1] [°C] | folding enthalpy [2] [kcal/mol]
GATCCCACATGGGATC ((((((....)))))) | 60.8 | -45.5
GATCCCACGGGGATC ((((((...)))))) | 65.6 | -33.5
GATCCCAGCGGGATC ((((((...)))))) | 68.9 | -37.9
GATCCCAGTGGGGATC ((((((....)))))) | 62.3 | -32.7
GATCCCATAGGGATC ((((((...)))))) | 67 | -36.9
GATCCCATAGGGGATC ((((((....)))))) | 60.4 | -32.9
GATCCCATCAGGGATC ((((((....)))))) | 65.7 | -36.3
GATCCCATCCGGGATC ((((((....)))))) | 64.2 | -36.8
GATCCCATCGGGATC ((((((...)))))) | 67.4 | -36.5
GATCCCATTAGGGATC ((((((....)))))) | 63 | -36.5
GATCCCATTCGGGATC ((((((....)))))) | 62.1 | -38.7
GATCCCATTTGGGATC ((((((....)))))) | 66.1 | -37
GATCCCCAACGGGATC ((((((....)))))) | 57.2 | -29.7
GATCCCCAAGGGGATC ((((((....)))))) | 65 | -37.4
GATCCCCACGGGGATC ((((((....)))))) | 66.4 | -36.2
GATCCCCAGGGGATC ((((((...)))))) | 61.9 | -33.1
GATCCCCATAGGGATC ((((((....)))))) | 62.8 | -41.1
GATCCCCCCCGGGATC ((((((....)))))) | 57.2 | -38.5
GATCCCCCGAGGGATC ((((((....)))))) | 62.1 | -34.6
GATCCCCCGCGGGATC ((((((....)))))) | 57.2 | -34.2
GATCCCCCGGGGATC ((((((...)))))) | 64.8 | -31.5
GATCCCCCGTGGGATC ((((((....)))))) | 60.5 | -36.7
GATCCCCCTGGGATC ((((((...)))))) | 62.1 | -38.4
GATCCCCGAAAGGGAATC (((.(((....))).))) | 44.9 | -21.8

Sequence | Tm [1] [°C] | folding enthalpy [2] [kcal/mol]
GATCCCCGAAAGGGATC (((.(((....)))))) | 56.2 | -29.8
GATCCCCGAAAGGGTATC (((.(((....))).))) | 42.2 | -21.1
GATCCCCGCCGGGATC ((((((....)))))) | 57.7 | -40.3
GATCCCCGCTGGGATC ((((((....)))))) | 61.8 | -32.9
GATCCCCGGAGGGATC ((((((....)))))) | 59.5 | -19.2
GATCCCCTAGGGGATC ((((((....)))))) | 66.6 | -44.1
GATCCCCTGGGGGATC ((((((....)))))) | 66.6 | -36.4
GATCCCGAAAGGGTATC ((((((....))).))) | 45.5 | -15.8
GATCCCGCATGGGATC ((((((....)))))) | 68 | -32.9
GATCCCGCGTGGGATC ((((((....)))))) | 59.9 | -38.4
GATCCCGCTGGGGATC ((((((....)))))) | 60.8 | -36.9
GATCCCGGGTGGGATC ((((((....)))))) | 60.3 | -36
GATCCCGGTCGGGATC ((((((....)))))) | 66.1 | -35.5
GATCCCGGTTGGGATC ((((((....)))))) | 65.2 | -32.4
GATCCCGTCGGGGATC ((((((....)))))) | 64.1 | -35.1
GATCCCTAAAGGGATC ((((((....)))))) | 60.6 | -36.5
GATCCCTAACGGGATC ((((((....)))))) | 57.6 | -39.7
GATCCCTACGGGATC ((((((...)))))) | 67.9 | -32.5
GATCCCTATGGGGATC ((((((....)))))) | 65.5 | -31.3
GATCCCTCCCGGGATC ((((((....)))))) | 61.4 | -40.5
GATCCCTCGCGGGATC ((((((....)))))) | 59.6 | -39.1
GATCCCTCTTGGGATC ((((((....)))))) | 63.7 | -36.8
GATCCCTGTCGGGATC ((((((....)))))) | 60 | -35
GATCCCTGTGGGATC ((((((...)))))) | 66.7 | -35

Sequence | Tm [1] [°C] | folding enthalpy [2] [kcal/mol]
GATCCCTTACGGGATC ((((((....)))))) | 61.5 | -38.9
GATCCCTTAGGGATC ((((((...)))))) | 66.1 | -38.3
GATCCCTTGGGGGATC ((((((....)))))) | 60.1 | -46.9
GATCCGAAAGGATC (((((....))))) | 66.8 | -29.5
GATCCGAACTCGGATC ((((((....)))))) | 56.4 | -40.9
GATCCGAATCCGGATC ((((((....)))))) | 55.8 | -38.5
GATCCGAATCGGATC ((((((...)))))) | 55 | -36
GATCCGAATTCGGATC ((((((....)))))) | 60.2 | -43.3
GATCCGACCACGGATC ((((((....)))))) | 61.3 | -36.9
GATCCGACCCCGGATC ((((((....)))))) | 54.4 | -42.1
GATCCGACGCCGGATC ((((((....)))))) | 56.7 | -36.7
GATCCGACGCGGATC ((((((...)))))) | 56.8 | -37.3
GATCCGACGTCGGATC ((((((....)))))) | 59.9 | -52
GATCCGACTCCGGATC ((((((....)))))) | 55.1 | -44.3
GATCCGAGAACGGATC ((((((....)))))) | 54.5 | -37.4
GATCCGAGACCGGATC ((((((....)))))) | 54.4 | -36.6
GATCCGAGAGCGGATC ((((((....)))))) | 54.6 | -38.3
GATCCGAGCCCGGATC ((((((....)))))) | 55.3 | -35.6
GATCCGATGACGGATC ((((((....)))))) | 58.2 | -35.4
GATCCGATTCGGATC ((((((...)))))) | 58.3 | -39.2
GATCCGATTTCGGATC ((((((....)))))) | 62.6 | -33
GATCCGCAAACGGATC ((((((....)))))) | 58 | -42.2
GATCCGCACCGGATC ((((((...)))))) | 57.1 | -29.4
GATCCGCAGGCGGATC ((((((....)))))) | 66.6 | -28.3
